Converted amounts (≈) assume the structure as drawn. The source made the active and inactive calls. The calls are words filed in the database; no cut-off is given here.
How the values were obtained:
[1] = Drug uptake in Sprague-Dawley rat liver at 3 mg/kg, po qd administered via gavage measured 7 hrs post last dose on day 14 by LC-MS/MS analysis; format: ADME, organism-based; settings: read-out: Drug uptake
Method in brief: (§1)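 Drug concentration in liver was quantified from tissue homogenates, so these are total levels. Unbound liver concentration was not determined.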

[2] = Protein binding in mouse plasma at 5 mg/kg, iv or 10 mg/kg, po administered via gavage by LC-MS/MS analysis; format: ADME, organism-based; settings: read-out: PPB
[3] = Cmax in Sprague-Dawley rat at 1 mg/kg, po qd administered via gavage measured on day 11 by LC-MS/MS analysis; format: ADME, organism-based; set-up: dose 1 mg/kg, route oral; settings: in vivo
[4] = Protein binding in dog plasma at 0.5 mg/kg, iv or 2 mg/kg, po administered via gavage by LC-MS/MS analysis; format: ADME, organism-based, Canis lupus familiaris; settings: read-out: PPB
[5] = tested on: Rattus norvegicus; experiment: Dose normalized AUC (0 to 24 hrs) in Sprague-Dawley rat at 0.3 mg/kg, po qd administered via gavage measured on day 11 by LC-MS/MS analysis; format: ADME, organism-based; settings: in vivo
[6] = AUC in mouse at 10 mg/kg, po administered via gavage by LC-MS/MS analysis; format: ADME, organism-based; settings: in vivo
Method in brief: (§2)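 Single oral dose given as a suspension in 0.5% methylcellulose, 0.5% Tween80 and 99% water. Doses were 10 mg/kg in mouse, 1 mg/kg in rat and 2 mg/kg in dog.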

[7] = tested on: Rattus norvegicus; experiment: Drug metabolism in rat assessed as taurine conjugated metabolite formation at 3 mg/kg, iv or 1 mg/kg, po administered via gavage by LC-MS/MS analysis; format: ADME, organism-based; settings: in vivo
[8] = Oral bioavailability in dog at 2 mg/kg administered via gavage by LC-MS/MS analysis; format: ADME, organism-based, Canis lupus familiaris; settings: in vivo
Method in brief: (§3)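 IV dosing used a solution in 75% PEG300:25% D5W for mouse and rat, and a solution in 20% PEG300, 5% solutol, 75% carbonate buffer pH 8 for dog. PO dosing used a suspension in 0.5% methylcellulose, 0.5% Tween80, 99% water for all three species.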

[9] = Oral bioavailability in mouse at 10 mg/kg administered via gavage by LC-MS/MS analysis; format: ADME, organism-based; settings: in vivo; method in brief: as §3
[10] = Drug uptake in Sprague-Dawley rat plasma at 3 mg/kg, po qd administered via gavage measured 1 hr post last dose on day 14 by LC-MS/MS analysis; format: ADME, organism-based
[11] = tested on: Rattus norvegicus; experiment: Dose normalized AUC (0 to 24 hrs) in Sprague-Dawley rat at 0.03 mg/kg, po qd administered via gavage measured on day 1 by LC-MS/MS analysis; format: ADME, organism-based; settings: in vivo
[12] = Cmax in rat at 1 mg/kg, po administered via gavage by LC-MS/MS analysis; format: ADME, organism-based; set-up: dose 1 mg/kg, route oral; settings: in vivo; method in brief: as §2
[13] = Cmax in dog at 2 mg/kg, po administered via gavage by LC-MS/MS analysis; format: ADME, organism-based, Canis lupus familiaris; set-up: dose 2 mg/kg, route oral; settings: in vivo; method in brief: as §2
[14] = biological target: T1, Bile acid receptor (Rattus norvegicus) (UniProt Q62735); experiment: Agonist activity at FXR in rat primary hepatocytes assessed as induction of SHP mRNA level after 24 hrs by qPCR analysis; format: cell-based
T1 sequence (whole entry): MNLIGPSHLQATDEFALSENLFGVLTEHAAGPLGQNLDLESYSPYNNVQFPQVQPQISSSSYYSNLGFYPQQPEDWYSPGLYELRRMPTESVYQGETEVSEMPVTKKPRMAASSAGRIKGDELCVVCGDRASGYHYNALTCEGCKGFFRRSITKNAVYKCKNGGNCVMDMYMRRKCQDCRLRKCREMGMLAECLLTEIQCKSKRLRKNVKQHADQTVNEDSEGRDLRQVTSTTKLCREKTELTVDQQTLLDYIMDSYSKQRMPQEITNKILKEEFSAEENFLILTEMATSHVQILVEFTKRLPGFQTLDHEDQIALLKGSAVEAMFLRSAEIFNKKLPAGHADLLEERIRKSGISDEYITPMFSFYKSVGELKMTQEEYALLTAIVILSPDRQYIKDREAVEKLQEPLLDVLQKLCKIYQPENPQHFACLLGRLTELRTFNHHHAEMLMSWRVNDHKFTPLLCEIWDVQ

[15] = Drug uptake in Sprague-Dawley rat liver at 0.003 mg/kg, po qd administered via gavage measured 1 hr post last dose on day 14 by LC-MS/MS analysis; format: ADME, organism-based; settings: read-out: Drug uptake; method in brief: as §1
[16] = Oral bioavailability in rat at 1 mg/kg administered via gavage by LC-MS/MS analysis; format: ADME, organism-based; settings: in vivo; method in brief: as §3
[17] = tested on: Rattus norvegicus; experiment: Dose normalized AUC (0 to 24 hrs) in Sprague-Dawley rat at 1 mg/kg, po qd administered via gavage measured on day 11 by LC-MS/MS analysis; format: ADME, organism-based; settings: in vivo
[18] = tested on: Rattus norvegicus; experiment: In vivo agonist activity at FXR in po dosed Sprague-Dawley rat assessed as induction of SHP mRNA level in liver administered once daily for 14 days measured 7 hrs post last dose on day 14 by qPCR analysis; format: functional
[19] = tested on: Rattus norvegicus; experiment: In vivo agonist activity at FXR in Sprague-Dawley rat assessed as induction of SHP mRNA level in ileum at 0.01 mg/kg, po qd for 14 days measured 7 hrs post last dose on day 14 by qPCR analysis; format: functional, organism-based
[20] = tested on: Rattus norvegicus; experiment: In vivo agonist activity at FXR in po dosed Sprague-Dawley rat assessed as induction of BSEP mRNA level in liver administered once daily for 14 days measured 7 hrs post last dose on day 14 by qPCR analysis; format: functional
[21] = Half life in dog at 0.5 mg/kg, iv by LC-MS/MS analysis; format: ADME, organism-based, Canis lupus familiaris; settings: in vivo
Method in brief: (§4)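 Single IV dose given as a solution. Mouse and rat received it in 75% PEG300:25% D5W. Dog received it in 20% PEG300, 5% solutol and 75% carbonate buffer pH = 8. Plasma was sampled for PK parameters.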

[22] = Drug uptake in Sprague-Dawley rat plasma at 0.003 mg/kg, po qd administered via gavage measured 7 hrs post last dose on day 14 by LC-MS/MS analysis; format: ADME, organism-based
[23] = AUC (0 to 24 hrs) in Sprague-Dawley rat at 0.03 mg/kg, po qd administered via gavage measured on day 1 by LC-MS/MS analysis; format: ADME, organism-based; set-up: time < 24 hr, dose 0.03 mg/kg, route oral; settings: in vivo
[24] = Cmax in Sprague-Dawley rat at 1 mg/kg, po qd administered via gavage measured on day 1 by LC-MS/MS analysis; format: ADME, organism-based; set-up: dose 1 mg/kg, route oral; settings: in vivo
[25] = tested on: Rattus norvegicus; experiment: In vivo agonist activity at FXR in po dosed Sprague-Dawley rat assessed as reduction in serum triglyceride level administered once daily for 14 days measured 24 hrs post last dose; format: functional, organism-based
[26] = Drug uptake in Sprague-Dawley rat liver at 0.01 mg/kg, po qd administered via gavage measured 1 hr post last dose on day 14 by LC-MS/MS analysis; format: ADME, organism-based; settings: read-out: Drug uptake; method in brief: as §1
[27] = Half life in mouse at 5 mg/kg, iv by LC-MS/MS analysis; format: ADME, organism-based; settings: in vivo; method in brief: as §4
[28] = Cmax in rat at 10 mg/kg, po administered via gavage by LC-MS/MS analysis; format: ADME, organism-based; set-up: dose 10 mg/kg, route oral; settings: in vivo
Method in brief: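 Rats were dosed IV as a solution in 75% PEG300:25% D5W, or orally as a suspension in 0.5% methylcellulose, 0.5% Tween80 and 99% water.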

[29] = Solubility of the compound in fasted state simulated intestinal fluid at pH 6.8; format: physicochemical
[30] = tested on: Rattus norvegicus; experiment: In vivo agonist activity at FXR in po dosed Sprague-Dawley rat assessed as induction of BSEP mRNA level in liver administered as single dose after 7 hrs post dose by qPCR analysis; format: functional, organism-based

O=C(O)c1cc(F)c2nc(N3C4CCC3CC(OCc3c(-c5ccccc5OC(F)(F)F)noc3C3CC3)C4)sc2c1 (stereo not given)
concentration at 7 h [1]: 640 nM
fraction unbound [2]: 0.001
Cmax [3]: 43.1 nM
fraction unbound [4]: 0.001
AUC/dose [5]: 633 nM·h
AUC [6]: 4.79 µM·h
Drug metabolism [7]: Metabolite_Notdetected
bioavailability [8]: 10%
bioavailability [9]: 9.2%
concentration at 1 h [10]: 62.6 nM
AUC/dose [11]: 503 nM·h
Cmax [12]: 53 nM
Cmax [13]: 332 nM
Activity [14]: Dose-dependent effect
concentration at 1 h [15]: 2.92 nM
bioavailability [16]: 10%
AUC/dose [17]: 562 nM·h
ED50 [18]: 0.02 mg/kg
Activity [19]: Active
ED50 [20]: 0.02 mg/kg
half-life [21]: 444 min
concentration at 7 h [22]: 0.12 nM
AUC(0-t) at 24 h [23]: 0.015 µM·h
Cmax [24]: 39.3 nM
Activity [25]: Dose-dependent effect
concentration at 1 h [26]: 8.35 nM
half-life [27]: 156 min
Cmax [28]: 2280 nM
solubility [29]: 600 µM (≈ 362 µg/mL)
Activity [30]: Dose-dependent effect
